Experimental data as given in PMC5901648 (Cancer, 2017).
Structures can show the parent of a compound that is named as a salt. Where two headings read alike, the source gives them in different places.

How the values were obtained:
[1] = test system: patients with advanced hematological malignancies; test: Phase 1 dose escalation, safety and toxicity, Arm 1; conditions: human, in vivo
[2] = Plasma pharmacokinetics of pracinostat; type: in vivo, human; conditions: for half-life / Tmax / AUC(0-inf) / Cmax: human, plasma; for AUC(0-inf): AUC0-inf
In short: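 The test compound was given orally at 10–120 mg to patients with hematologic malignancies. AUC0-inf was noncompartmental, t1/2 came from the terminal log-linear phase (≥3 last points), and Cmax/Tmax were read from the curves.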

[3] = test system: HDAC; conditions: pan-HDACI; cited from earlier work
[4] = test system: histone H3 acetylation (AcH3) in peripheral blood mononuclear cells; test: Pharmacodynamics: AcH3 levels in PBMCs; type: in vivo, human; conditions: ten subjects; maximal at 3 h post-dose; no dose-dependent increase
[5] = test system: patients with advanced solid tumors; conditions: cited from earlier work; for stable disease (SD) as best response, patients: advanced solid tumors
[6] = test system: patients with advanced hematological malignancies; test: Efficacy; type: in vivo, human
[7] = in vivo studies; cited from earlier work
[8] = cited from earlier work
[9] = po, 40 mg, Day 15, 40 mg oral, n=5, mean±SD
[10] = po, 40 mg, Day 1, 40 mg oral, n=6, mean±SD
[11] = po, 60 mg, Day 1, 60 mg oral, n=3, mean±SD
[12] = po, 60 mg, Day 15, 60 mg oral, n=3, mean±SD
[13] = po, 80 mg, Day 1, 80 mg oral, n=3, mean±SD
[14] = po, 80 mg, Day 15, 80 mg oral, n=3, mean±SD
[15] = po, 100 mg, Day 1, 100 mg oral, n=3, mean±SD
[16] = po, 100 mg, Day 15, 100 mg oral, n=3, mean±SD
[17] = po, 120 mg, Day 1, 120 mg oral, n=6, mean±SD
[18] = po, 120 mg, Day 15, 120 mg oral, n=2, mean

For CCCCc1nc2cc(/C=C/C(=O)NO)ccc2n1CCN(CC)CC [Pracinostat, 3-[2-butyl-1-(2-diethylaminoethyl)-1H-benzoimidazol-5-yl]-N-hydroxyacrylami-hydrochloride], the “AEs leading to a dose-interruption, patients” value [1] was 34%, the “AEs leading to a dose-reduction, patients” value [1] was 27% and the “Anemia, treatment-related adverse event, All Grades” value [1] was 5%. The “Anemia, treatment-related adverse event, Grade ≥ 3” value [1] was 5%, the “Anorexia, treatment-related adverse event, All Grades” value [1] was 23% and the “Anorexia, treatment-related adverse event, Grade ≥ 3” value [1] was 2%. For the same compound, the “Constipation, treatment-related adverse event, All Grades” value [1] was 5%, the “Constipation, treatment-related adverse event, Grade ≥ 3” value [1] was 0% and the “Diarrhea, treatment-related adverse event, All Grades” value [1] was 16%. The “Diarrhea, treatment-related adverse event, Grade ≥ 3” value [1] was 2%, the “Elevated ALT, treatment-related adverse event, All Grades” value [1] was 0% and the “Elevated ALT, treatment-related adverse event, Grade ≥ 3” value [1] was 0%. The “Fatigue, treatment-related adverse event, All Grades” value [1] was 41%, the “Fatigue, treatment-related adverse event, Grade ≥ 3” value [1] was 11% and the “Infections, treatment-related adverse event, All Grades” value [1] was 9%. The “Infections, treatment-related adverse event, Grade ≥ 3” value [1] was 9%, the “Nausea, treatment-related adverse event, All Grades” value [1] was 30% and the “Nausea, treatment-related adverse event, Grade ≥ 3” value [1] was 0%. The “Neutropenia, treatment-related adverse event, All Grades” value [1] was 2%, the “Neutropenia, treatment-related adverse event, Grade ≥ 3” value [1] was 2% and the “QTc prolongation, treatment-related adverse event, All Grades” value [1] was 7%. The “QTc prolongation, treatment-related adverse event, Grade ≥ 3” value [1] was 5%, the “Thrombocytopenia, treatment-related adverse event, All Grades” value [1] was 14% and the “Thrombocytopenia, treatment-related adverse event, Grade ≥ 3” value [1] was 11%. The “Vomiting, treatment-related adverse event, All Grades” value [1] was 14%, the “Vomiting, treatment-related adverse event, Grade ≥ 3” value [1] was 0% and the “discontinuation of pracinostat due to an AE, patients” value [1] was 25%. The “patients who experienced a grade ≥ 3 TRAE” value [1] was 20%, the “patients who experienced at least 1 TRAE” value [1] was 77% and the “pracinostat doses at which grade ≥ 3 thrombocytopenia was experienced” value [1] was no less than 80 mg. For the same compound, the “DLTs, patients” value ([1]; 28 days) was 13%, the “doses at which DLTs occurred” value ([1]; 28 days) was no less than 40 mg and the “recommended phase II dose (RP2D)” value ([1]; po, 28 days) was 60 mg. For the same compound, the “accumulation between Day 1 and Day 15 following repeated dosing” value ([2]; 100-mg dose level) was “moderate accumulation”, the “plasma concentrations relative to IC50 for HDAC 1, 2, and 3” value ([2]; all dose levels) was “above the 50% inhibitory concentration (IC50)” and the half-life ([2]; oral, 120 mg, prolonged t1/2 reaching, discussion summary) was no more than 840 min. The Tmax ([2]; oral, range over dose levels, 40-120 mg, Days 1 and 15) was 0.8 to 1.3 h, the half-life ([2]; oral, mean t1/2, range over dose levels, 40-120 mg, Days 1 and 15) was 420 to 846 min and the AUC(0-inf) [2, 9] was 477 ± 191 ng·h/mL. It also gave a Cmax [2, 10] of 84 ± 34 ng/mL, a Cmax [2, 9] of 64 ± 19 ng/mL and a Tmax [2, 10] of 1.1 ± 0.7 h. It also gave a Tmax [2, 9] of 1.3 ± 0.7 h, a half-life ([2]; po, 40 mg, t1/2, Day 1, 40 mg oral, n=6, mean±SD) of 564 ± 210 min and a half-life ([2]; po, 40 mg, t1/2, Day 15, 40 mg oral, n=5, mean±SD) of 642 ± 138 min. It also gave an AUC(0-inf) [2, 11] of 948 ± 1140 ng·h/mL, an AUC(0-inf) [2, 12] of 766 ± 746 ng·h/mL and a Cmax [2, 11] of 133 ± 117 ng/mL. The Cmax [2, 12] was 118 ± 135 ng/mL, the Tmax [2, 11] was 1 ± 0.5 h and the Tmax [2, 12] was 0.8 ± 0.3 h. The half-life ([2]; po, 60 mg, t1/2, Day 1, 60 mg oral, n=3, mean±SD) was 726 ± 138 min, the half-life ([2]; po, 60 mg, t1/2, Day 15, 60 mg oral, n=3, mean±SD) was 708 ± 204 min and the AUC(0-inf) [2, 13] was 1050 ± 803 ng·h/mL. It also gave an AUC(0-inf) [2, 14] of 977 ± 459 ng·h/mL, a Cmax [2, 13] of 189 ± 182 ng/mL and a Cmax [2, 14] of 164 ± 122 ng/mL. For the same compound, the Tmax [2, 13] was 1.3 ± 0.8 h, the Tmax [2, 14] was 1.2 ± 0.3 h and the half-life ([2]; po, 80 mg, t1/2, Day 1, 80 mg oral, n=3, mean±SD) was 420 ± 66 min. For the same compound, the half-life ([2]; po, 80 mg, t1/2, Day 15, 80 mg oral, n=3, mean±SD) was 558 ± 246 min, the AUC(0-inf) [2, 15] was 1170 ± 347 ng·h/mL and the AUC(0-inf) [2, 16] was 1980 ± 682 ng·h/mL. The Cmax [2, 15] was 187 ± 99 ng/mL, the Cmax [2, 16] was 314 ± 143 ng/mL and the Tmax [2, 15] was 1.2 ± 0.3 h. The Tmax [2, 16] was 1 ± 0.5 h, the half-life ([2]; po, 100 mg, t1/2, Day 1, 100 mg oral, n=3, mean±SD) was 504 ± 66 min and the half-life ([2]; po, 100 mg, t1/2, Day 15, 100 mg oral, n=3, mean±SD) was 822 ± 336 min. For the same compound, the AUC(0-inf) [2, 17] was 1360 ± 725 ng·h/mL, the AUC(0-inf) [2, 18] was 757 ng·h/mL and the Cmax [2, 17] was 202 ± 83 ng/mL. The Cmax [2, 18] was 96 ng/mL, the Tmax [2, 17] was 1.2 ± 0.4 h and the Tmax [2, 18] was 1 h. The half-life ([2]; po, 120 mg, t1/2, Day 1, 120 mg oral, n=6, mean±SD) was 648 ± 180 min, the half-life ([2]; po, 120 mg, t1/2, Day 15, 120 mg oral, n=2, mean) was 846 min and the “effect of AZA administration on PK parameters for pracinostat” value ([2]; in vivo) was “not affected”. For the same compound, the “potency relative to vorinostat” value [3] was “about twice”, the “AcH3 levels in PBMCs” value [4] was “increased across all dose levels” and the “stable disease (SD) as best response, patients” value ([5]; ref 12) was 32%. For the same compound, the “stable disease (SD) as best response, patients” value ([5]; ref 13) was 21%, the “dose of early emergence of grade 3 TRAEs and DLTs” value ([5]; continuous 5-day dosing every 2 weeks) was 20 mg and the “PFS of responding AML patient” value ([6]; 80 mg dose level, 11 cycles) was 362 days. For the same compound, the “PFS of responding AML patient” value ([6]; 120 mg dose level, 8 cycles) was 197 days, the progressive disease ([6]; 32 evaluable patients) was 31% and the “responders (CR or CCyR)” value ([6]; 32 evaluable patients) was 6%. For the same compound, the “Median OS” value ([6]; 95% CI: 114.0- NA) was 362 days, the patients who died ([6]; Thirteen patients of 44) was 30% and the “increased half-life (t1/2) compared to vorinostat” value [7] was 3.3 fold. The “increased oral bioavailability compared to vorinostat” value [7] was 4.1 fold.

In the case of O=C(CCCCCCC(=O)Nc1ccccc1)NO [vorinostat], the half-life [8] is listed as 1 to 2 h.
